Measured values published in ChEMBL document CHEMBL1127035, “Neurosteroid analogues: structure-activity studies of benz[e]indene modulators of GABAA receptor function. 1. The effect of 6-methyl substitution on the electrophysiological activity of 7-substituted benz[e]indene-3-carbonitriles” (J Med Chem, 1993).
The source made the active and inactive calls. The rule behind the calls is not given here.

Tests used:
Format in all cases: functional
Rattus norvegicus [1] = species: Rattus norvegicus; experiment: Ability of compound at 10 uM for current activation in the absence of GABA in cultured postnatal rat hippocampal neurons using whole-cell patch clamp method; NR=No response
How it was run: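 Whole-cell voltage clamp at -60 mV and ~22 °C in rat hippocampal cultures (postnatal pups, 3-10 days in vitro), with a CsCl-based pipette solution at pH 7.3. Compound alone, without GABA, was pressure-ejected for 200 ms (DMSO <0.2% final). The peak directly gated current was compared with the same cell's response to 1 μM GABA alone. N = cells.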

Rattus norvegicus [2] = species: Rattus norvegicus; experiment: Ability of compound at 1 uM to potentiate GABA-mediated currents in cultured postnatal rat hippocampal neurons using whole-cell patch clamp method; NR=No response
How it was run: (§1)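 Cultured postnatal rat hippocampal neurons (pups 1-2 days old, 3-10 days in vitro) were whole-cell voltage-clamped at -60 mV and room temperature (~22 °C), with a CsCl/HEPES/EGTA pipette solution at pH 7.3. Compound plus 1 μM GABA was pressure-ejected for 200 ms, with DMSO <0.2% final. Peak current was normalized to 1 μM GABA alone on the same cell (100% = no change). N = cells.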

Rattus norvegicus [3] = species: Rattus norvegicus; experiment: Ability of compound at 1 uM to potentiate GABA-mediated currents in cultured postnatal rat hippocampal neurons using whole-cell patch clamp method; how it was run: as §1
Rattus norvegicus [4] = species: Rattus norvegicus; experiment: Ability of compound at 1 uM for current activation in the absence of GABA in cultured postnatal rat hippocampal neurons using whole-cell patch clamp method
Rattus norvegicus [5] = species: Rattus norvegicus; experiment: Ability of compound at 10 uM for current activation in the absence of GABA in cultured postnatal rat hippocampal neurons using whole-cell patch clamp method
How it was run: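 Whole-cell voltage clamp at -60 mV, room temperature (~22 °C), on hippocampal neurons cultured 3-10 days from 1-2 day old albino rat pups. Pipette solution is CsCl-based, pH 7.3. Compound is applied at 10 µM in the absence of GABA (DMSO stock, final DMSO <0.2%) by 200 ms pressure ejection. Peak gated current is compared with the same cell's 1 µM GABA response. N = cells.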

Rattus norvegicus [6] = species: Rattus norvegicus; experiment: Ability of compound at 10 uM to potentiate GABA-mediated currents in cultured postnatal rat hippocampal neurons using whole-cell patch clamp method; how it was run: as §1
Rattus norvegicus [7] = species: Rattus norvegicus; experiment: Ability of compound at 1 uM for current activation in the absence of GABA in cultured postnatal rat hippocampal neurons using whole-cell patch clamp method; NR=No response
Rattus norvegicus [8] = species: Rattus norvegicus; experiment: Effective concentration against current mediated by 1 uM GABA in cultured rat hippocampal neurons

Row | SMILES | Gated current (Rattus norvegicus [1]) | Response (Rattus norvegicus [2]) | Response (Rattus norvegicus [3]) [%] | also measured
1 | C[C@@H]1C2CC[C@@]3(C)C(CC[C@H]3C#N)C2CC[C@H]1CCO (some centres not stated) | inactive | inactive |  | 
2 | C[C@]12CC[C@@H](O)C[C@@H]1CC[C@@H]1[C@@H]2CC[C@]2(C)[C@H](C#N)CC[C@@H]12 | inactive | inactive |  | 
3 | C[C@]12CCC3C[C@H](CCO)CCC3C1CC[C@@H]2C#N (some centres not stated) | inactive |  | 255 | 
4 | CC1(C)C2CC[C@@]3(C)C(CC[C@@H]3C#N)C2CC[C@H]1CCO (some centres not stated) | inactive |  | 220 | 
5 | C[C@]12CC[C@@H](O)C[C@@H]1CC[C@@H]1[C@@H]2CC[C@]2(C)[C@@H](C#N)CC[C@@H]12 |  |  | 443 | Gated current (Rattus norvegicus [4]): 22%; Gated current (Rattus norvegicus [5]): 49%
6 | C[C@]12CC[C@H]3[C@@H](CC[C@H]4C[C@H](O)CC[C@@H]43)[C@@H]1CC[C@H]2C#N | inactive | inactive |  | 
7 | C[C@@H]1C2CC[C@@]3(C)C(CC[C@@H]3C#N)C2CC[C@H]1CCO (some centres not stated) | inactive | inactive |  | Response (Rattus norvegicus [6]): 244%
8 | C[C@]12CC[C@H]3[C@@H](CC[C@H]4C[C@H](O)CC[C@@H]43)[C@@H]1CC[C@@H]2C#N |  |  | 372 | Gated current (Rattus norvegicus [4]): 15%; Gated current (Rattus norvegicus [5]): 38%
9 | CC1(C)C2CC[C@@]3(C)C(CC[C@H]3C#N)C2CC[C@H]1CCO (some centres not stated) | inactive | inactive |  | 
10 | C[C@H]1C2CC[C@@]3(C)C(CC[C@@H]3C#N)C2CC[C@H]1CCO (some centres not stated) |  |  | 382 | Gated current (Rattus norvegicus [7]): inactive; Gated current (Rattus norvegicus [5]): 26%
11 | C[C@]12CCC3C[C@H](CCO)CCC3C1CC[C@H]2C#N (some centres not stated) | inactive | inactive |  | 
12 | CC(=O)[C@H]1CCC2C3CC[C@@H](CCO)CC3CC[C@@]21C (some centres not stated) |  |  |  | EC50 (Rattus norvegicus [8]): 200 nM
